This sample holds only a part of the variants without activity.

From the RNAGym collection of RNA variant scans (doi:10.1126/science.aae0568) come the findings set out here.

B1: tRNA (parent)
chain: GUUCCGUUGGCGUAAUGGUAACGCGUCUCCCUCCUAAGGAGAAGACUGCGGGUUCGAGUCCCGUACGGAACG

This data set covers variants of B1. Put plainly: yeast fitness relative to wild type (ratio to wild type); higher = fitter; tRNA-Arg(CCU), competitive growth, 37 C, YPD. In short, it runs like this:
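Amplicons of the tRNA-Arg(CCU) gene were sequenced, 100-nucleotide paired-end, from the start population and from each end population of a pooled yeast competition. The competition, in six parallel replicates, lasted 24 hours in YPD at 37°C. Fitness relative to wild type was calculated from changes in genotype frequencies. Genotypes had to have ≥ 100 starting reads, and estimates < 0.5 were set to 0.5.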
Regarding U13G A69C, the yeast fitness worked out at 0.951.
With A14C A15C A21U A57G A65G, the yeast fitness is at most 0.5.
Consider A14C A45U C62A, for which the yeast fitness was at most 0.5.
As to U13G C22U A70U, the yeast fitness is 0.751.
As for U13G C22U A70C, the yeast fitness was determined as 0.748.
For the variant A14C A21G C29A C34U A69U, the yeast fitness is 0.638.
Take U13G C49U: the yeast fitness is 0.693.
For the variant U13C U16A G17C C34U, the yeast fitness was at most 0.5.
U13C U47A G68A: the yeast fitness is at most 0.5.
As to U13C G18A A69C, the yeast fitness was 0.719.
For U13C G48C G50A, the yeast fitness was at most 0.5.
In the case of U13G A57U it was 0.6; in that of U13G A14G G17A G39C, 0.758.
Take U13G G39C A69U: the yeast fitness is 0.625.
For the variant U13G U35C G38A A42U G58C, the yeast fitness was at most 0.5.
Regarding A14C A21G C22U U47A G56A, the yeast fitness worked out at 0.622.
Regarding U13C U16G A70U, the yeast fitness was 0.595.
In the case of A14C A15C C27U C29A C34G G50C it was 0.597.
In the case of U13C G23A C29G A45U C62U it was at most 0.5; in that of U13G G23C A43C, 0.584; in that of U13C U16C U26A, 0.637.
As for U13G U53C U64C, the yeast fitness was at most 0.5.
As to U13G C24A A45G C55G, the yeast fitness came out at 0.622.
On to A14C A20U C27G U59C C61A, for which the yeast fitness was at most 0.5.
As for A14C A36C A69U, the yeast fitness turned out to be 0.905.
As for U13C U28C G48A C61G A69C, the yeast fitness is at most 0.5.
In the case of U13G A14C A42U G51A U54A G56A, the yeast fitness was at most 0.5.
For the variant U13G C33G A40G C60A, the yeast fitness was at most 0.5.
For A14C A43G G68C, the yeast fitness was determined as 0.65.
Consider U13G C66U, for which the yeast fitness was 0.818.
In the case of U13C G50C C66U, the yeast fitness was at most 0.5.
In the case of U13C G23C it was 0.511; in that of U13C U19C A36U A42G G52A C60A C62A, at most 0.5.
Consider U13G U47A, for which the yeast fitness was determined as 0.976.
In the case of U13G C29A it was 0.571; in that of U13G C29U, 0.769; in that of U13C G25C A40C, 0.667.
Take A14C A40G A42U: the yeast fitness was at most 0.5.
Consider A14C A15U U47G, for which the yeast fitness was at most 0.5.
In the case of U13C U26G C27U C49U C66U it was 0.801; in that of U13C U47C C62G, at most 0.5.
With U13C G38C A43C G51C G56C A69G, the yeast fitness was at most 0.5.
In the case of A14C C22A C46A C66U it was at most 0.5; in that of A14C A40G A57G, 0.539; in that of U13G C29U C31U U35A A57C, at most 0.5.
On to U13C C55G C61G C66U, for which the yeast fitness was at most 0.5.
For the variant A14C C22G G52C A65U, the yeast fitness was at most 0.5.
The figure for A14C A45C is 0.702.
In the case of A14C A45U, the yeast fitness came to 0.717.
As for U13G C22U U28C C31A, the yeast fitness was at most 0.5.
Take U13C G39A: the yeast fitness came out at 0.982.
Take U13G C55G C60A: the yeast fitness is at most 0.5.
For A14C A21C C24U A36U A43U A65C C66U, the yeast fitness is at most 0.5.
Take A14C A15U C27U U32C U35G: the yeast fitness was 0.584.
Turning to U13G A36C, the yeast fitness amounted to 0.52.
On to U13G A36G, for which the yeast fitness is 0.913.
Consider U13G G38C, for which the yeast fitness is 0.757.
As for U13G U19G A57G C62U, the yeast fitness was at most 0.5.
In the case of U13C U28C it was 0.838; in that of U13G A14C G39C G41A C60G C61U C62G A65U, at most 0.5.
Turning to U13C G68A, the yeast fitness was determined as 0.785.
The figure for U13G U53C G67C is 0.771; for A14C A40G C49U G58A it is at most 0.5; for A14C A20U C31U it is at most 0.5.
Turning to A14C A20U C31A, the yeast fitness was at most 0.5.
Consider U13G C27A G52C C55A C62G, for which the yeast fitness came to 0.601.
On to U13C U26C, for which the yeast fitness turned out to be 0.809.
Regarding U13C U16G C27G C49A C60A, the yeast fitness is at most 0.5.
In the case of A14C A20G C22U C30U, the yeast fitness was at most 0.5.
In the case of A14C C22U U64C A70G, the yeast fitness was at most 0.5.
For the variant A14C A15G C46G A69G, the yeast fitness was at most 0.5.
For U13G C33U, the yeast fitness is 0.671.
In the case of U13G C33G it was 0.51.
With A14C A21C C27U C62U A69C, the yeast fitness was at most 0.5.
For the variant U13G A20U U59A C66U, the yeast fitness is at most 0.5.
The figure for U13G A14U U16A G17U G67C is at most 0.5; for U13C G38A A70U it is 0.525.
Consider U13G U28A U53C C55G C66A, for which the yeast fitness is at most 0.5.
Regarding A14C A21U C22U A37G G44A A45C C46A C55U U59G, the yeast fitness came out at 0.608.
On to U13C G18A G41A C62G A65U, for which the yeast fitness came to 0.619.
Turning to U13C C34G C46U A57U C60G A65C, the yeast fitness is at most 0.5.
Regarding U13C G18A, the yeast fitness stood at 0.843.
As for A14C A20U G25C A43C, the yeast fitness is at most 0.5.
Turning to U13C U16G G25C, the yeast fitness was at most 0.5.
In the case of A14C A20U C31U G38C, the yeast fitness was at most 0.5.
For the variant A14C A21G C29A C34U, the yeast fitness stood at 0.612.
In the case of A14C A57C G68C, the yeast fitness is at most 0.5.
Turning to A14C A43U, the yeast fitness came out at 0.731.
Turning to A14C A43G, the yeast fitness was 0.628.
The figure for U13G U35G A40G C66U is 0.526.
For U13G G67C, the yeast fitness is 0.777.
With U13G G18A G39C A69U, the yeast fitness was at most 0.5.
As for A14C C24G G52C C55U C66U, the yeast fitness is at most 0.5.
For the variant U13G G58C C62U A70U, the yeast fitness is at most 0.5.
The figure for U13C C34U is 0.668; for U13C C31U G58C C61A A69U it is at most 0.5.
In the case of U13C C31A G56C it was 0.57; in that of A14C C24A G52A U53A, at most 0.5; in that of U13G C31U U35A G51A A69U A70G, at most 0.5.
For the variant A14C A20C U32C, the yeast fitness was at most 0.5.
On to A14C A15G G17C A45C, for which the yeast fitness was at most 0.5.
For the variant U13C G56A, the yeast fitness turned out to be 1.04.
As for U13C G56C, the yeast fitness worked out at 0.549.
On to U13C C61G, for which the yeast fitness stood at 0.609.
Consider U13G G44C, for which the yeast fitness amounted to 0.774.
With A14C A57U, the yeast fitness was 0.52.
As to A14C A57G, the yeast fitness came to 0.748.
As for U13G G48A C62G A69U, the yeast fitness is 0.599.
For A14C A20U C27G U53C, the yeast fitness was at most 0.5.
Turning to U13G C49A G52C, the yeast fitness is at most 0.5.
With U13C G25C C30G, the yeast fitness came to 0.611.
As to U13C G38C A40U C49A C66A, the yeast fitness was at most 0.5.
As for U13G C46U, the yeast fitness worked out at 0.895.
The figure for U13C C31U is 1.01.
The figure for U13C C31A is 0.901; for U13G C24G it is 0.539.
U13G C24A: the yeast fitness was determined as 0.602.
For A14C A21C G39A C49G, the yeast fitness was at most 0.5.
As for U13G U19A C27U C29U, the yeast fitness is at most 0.5.
For U13G C30A A65U A69C, the yeast fitness is at most 0.5.
In the case of U13G C29U C33U G67A, the yeast fitness is at most 0.5.
Take A14C A21G G25A C33U C61A A69U: the yeast fitness was at most 0.5.
Regarding U13C G44C G58A, the yeast fitness was found to be 0.927.
As for U13G U35C G38A A42U G58C A65U, the yeast fitness is at most 0.5.
Consider U13G C22U C31A C62U A65C, for which the yeast fitness is at most 0.5.
U13G U28C G38C: the yeast fitness was at most 0.5.
On to U13G C31A A57U, for which the yeast fitness was at most 0.5.
On to U13G G38C A42G G56C U59A A70U, for which the yeast fitness is at most 0.5.
The figure for U13G C31A C66U is 0.814; for U13C C49G G50C A65U it is at most 0.5; for U13G A42U G44A C49A it is 0.602.
For the variant U13C C46U G48A, the yeast fitness was 0.732.
In the case of U13C C34G C62U, the yeast fitness is at most 0.5.
In the case of A14C C22U C24U A37G it was at most 0.5; in that of A14C A45C G50A, at most 0.5; in that of U13C C55A A69U, 0.624.
The figure for U13C C33A A36U is at most 0.5.
With U13C U47A C62U, the yeast fitness was found to be 0.596.
In the case of A14C A45U G48A it was at most 0.5; in that of U13C C31U C62A G63A, at most 0.5.
Regarding A14C A45C C60G, the yeast fitness is at most 0.5.
In the case of U13G A21U it was 1.09.
For the variant A14C C22A C55G, the yeast fitness is at most 0.5.
For A14C A15U U16A G44A A57U, the yeast fitness is at most 0.5.
Take U13G A14C A40C A42U: the yeast fitness is at most 0.5.
As for U13C C61A G67A, the yeast fitness is at most 0.5.
As to A14C A15G G25C U32A A43C G63A A69C, the yeast fitness is at most 0.5.
The figure for A14C A45G C49U is 0.549; for U13G C27G it is 0.537; for U13G A45U it is 0.964.
On to A14C A20U C33U, for which the yeast fitness was at most 0.5.
In the case of A14C A15U C30U C34G C61A U64A A69U it was at most 0.5.
In the case of U13C C55A A65U it was at most 0.5; in that of A14C A42G G48A, at most 0.5; in that of U13C C33A A36C G63C C66G, at most 0.5.
Take A14C A36U: the yeast fitness came to 0.591.
As for A14C A36C, the yeast fitness amounted to 0.564.
Take A14C A36G: the yeast fitness turned out to be 0.644.
In the case of U13G A45U A70C it was 0.649; in that of U13C C31U G56C, at most 0.5.
In the case of A14C A20U C66A, the yeast fitness was at most 0.5.
On to U13C C34G C55A, for which the yeast fitness was at most 0.5.
In the case of A14C C22G G63C it was at most 0.5; in that of U13C C60A, 0.685.
U13C C60U: the yeast fitness is 0.725.
U13C C31G C33G: the yeast fitness was at most 0.5.
With A14C A20G C30U, the yeast fitness is at most 0.5.
